The entries come from a sample that favours hits as a whole.
HCT116 bCat-KO: beta-catenin-lacking colon tumor cell growth suppression | 140,000 tested, 1.5% active | HCT116 beta-catenin knockout viability, CellTiter-Glo, 60 h; active compounds read low | viability, % at 10 µM | AID 818;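 active means viability at or under a set limit, the compound median less 4 SD, cut at about 6% in these data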;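 further: 0% = Hyamine 1622 control at 20 µM and 100% = untreated cell control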
HUVEC prolif 384: inhibitors of human endothelial cell proliferation; HUVEC proliferation, CellTiter-Glo luminescence, 72 h; active compounds read low; viability, % at 10 µM (by protocol); 86,000 tested, 1.1% active;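 active means viability at or below 30%; inactive means viability above 30%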;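 further: 100% = median luminescence of DMSO-only cell control wells on each plate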
H69AR inhibit: blocks growth of human H69AR lung tumor cells | 85,000 tested, 6% active | AID 598 | H69AR lung tumor viability, ATP luminescence, 72 h; active compounds read low | viability, % at 10 µM;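 active means viability at or below 40%; inactive means viability above 40%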;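 further: multidrug resistant small cell line overexpressing MRP-1 efflux transporter; 100% = mean luminescence of untreated control wells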
Lung fibro prol: blocks proliferation of human lung fibroblasts; LL 47 human lung fibroblast viability, ATP luminescence; active compounds read low; viability, % at 10 µM; 85,000 tested, 1.1% active; AID 719;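 active means viability at or below 50% in the single dose screen; inactive means viability above 50%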;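 further: compound exposure lasted 72 h before the ATP readout; 100% = median luminescence of untreated cell-only wells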
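Assay system: human lung fibroblast line LL 47, low passage. Input: 1,150 fibroblasts seeded per well. Times: overnight cell rest, 72 h compound treatment at 37 °C. Evaluation: % viability of median cell-only signal. Technique: luminescent ATP detection, CellTiter-Glo. Control set: cell-only wells, no compound.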
HCT116 PTEN-null: PTEN-deleted cell growth suppression; viability, % at 10 µM; HCT116 PTEN-null viability, CellTiter-Glo, 60 h; active compounds read low; 140,000 tested, 1.2% active;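 active means viability at or below a set limit, 4 SD under the median of all tested compounds, cut at about 3.7% in these data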;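 further: PTEN knockout HCT116 line with beta catenin targeted HCT116 as companion control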
* = called active by the depositor; nt = not tested or not shown.

SMILES	HCT116 bCat-KO	HUVEC prolif 384	H69AR inhibit	Lung fibro prol	HCT116 PTEN-null
Cc1cc2cc(CNC(=O)Cc3cccs3)ccc2n1C	nt	61	38*	107	nt
CN1CCN(Cc2nc3c(c(=O)[nH]c(=O)n3C)n2CCc2ccccc2)CC1	86	89	86	100	107
CCCCCCCCCCCCCCCC(O)C(N)CO (stereo not drawn)	1.9*	nt	nt	nt	1.5*
CCCCn1c(SCc2nc(N)nc(N3CCCCC3)n2)nc2c1c(=O)n(C)c(=O)n2C	90	nt	nt	nt	94
COc1ccc(NC(=O)c2nc[nH]c2C(=O)Nc2ccccc2C)cc1	17	53	20*	66	16
Cc1nn(-c2ccccc2)c2sc(C(=O)NC3CC3)cc12	83	91	95	90	84
N/C(Cc1cccs1)=N\OC(=O)COc1ccc(Cl)cc1Cl	98	97	89	98	84
Cc1ccc(CNC(=O)CSc2c3c(nc4cc(Cl)ccc24)CCCC3)o1	71	82	2.7*	87	62
Cc1c(O)ccc2c3c(c(=O)oc12)CCCC3	112	74	83	99	105
CC(C)(C)c1cccc(/C=N/O)c1O	83	107	104	102	nt
COc1cc(Cn2c(-c3nonc3N)nc3ccccc32)ccc1C	96	40	18*	48*	97
CCOC(=O)Cc1c(C)nc2cc(-c3ccc(C(C)(C)C)cc3)[nH]n2c1=O	81	64	37*	55	89
Cc1ccc(-n2nc(C)c3c(C)c(CCC(=O)NC(C)c4ccccc4)c(C)nc32)cc1 (stereo not drawn)	42	59	15*	73	54
Cc1cc(NCCOCCO)n2ncc(-c3ccc(Cl)cc3)c2n1	28	41	22*	41*	19
Oc1ccc(C2Nc3cccc4cccc(c34)N2)c(O)c1	95	82	17*	83	81
NS(=O)(=O)c1ccc(N2N=C(c3ccc(Br)cc3)CC2c2ccc(F)cc2)cc1 (stereo not drawn)	0.7*	nt	nt	nt	1.2*
COc1ccc(Nc2oc(COc3ccc(Cl)cc3)nc2C#N)cc1	14	79	71	102	37
O=C(NCCSCc1ccccc1)c1ccc(C2SCC(=O)N2Cc2ccccc2)cc1 (stereo not drawn)	64	86	63	101	67
Cc1cccc(Nc2nc(N)c([N+](=O)[O-])c(N3CC(C)CC(C)C3)n2)c1 (stereo not drawn)	1.4*	nt	nt	nt	1.8*
Cc1ccc(SCC(=O)Nc2cccc(NC(=O)c3ccco3)c2)cc1	86	nt	nt	nt	81
Cc1ccc(S(=O)(=O)c2c(C)nn(C(C)(C)C)c2OC(=O)c2ccco2)cc1	93	14*	54	109	121
Cc1ccc(NC(=O)CSc2nnc(-c3cccnc3)n2-c2ccc(C)cc2)cc1	91	79	27*	98	89
OC(CN1CCN(c2ccccn2)CC1)Cn1c2ccc(Cl)cc2c2cc(Cl)ccc21 (stereo not drawn)	13	41	1.3*	94	12
Cn1cnc2cc(NS(=O)(=O)c3ccc(Br)cc3)ccc21	67	98	39*	85	61
COc1cc2cc(C(c3nnnn3C3CCCC3)N3CCc4ccccc43)c(=O)[nH]c2cc1OC (stereo not drawn)	78	68	31*	36*	83
SMILES	HCT116 bCat-KO	HUVEC prolif 384	H69AR inhibit	Lung fibro prol	HCT116 PTEN-null
Cc1sc2nc(SCC(=O)NCc3ccco3)n(Cc3ccccc3)c(=O)c2c1C	63	30*	3.1*	90	64
COc1ccc(C2N=C(c3ccccc3)C(C)(C)N2O)cc1OC (stereo not drawn)	91	86	91	96	79
COc1ccc(CCNC(=O)c2ccc(-c3ccc([N+](=O)[O-])cc3Cl)o2)cc1	74	nt	nt	nt	73
Cn1c(=O)c2c(ncn2CC(COCc2ccc(Cl)cc2)OCc2ccc(Cl)cc2)n(C)c1=O (stereo not drawn)	59	81	35*	97	50
CCC1CCCCN1C(=O)CSc1nnc(-c2c[nH]c3ccccc23)o1 (stereo not drawn)	75	108	35*	93	80
CCCCn1c(SCC(=O)Nc2sc3c(c2C(N)=O)CCC3)nnc1-c1ccccc1	nt	78	25*	94	nt
COc1ccc(-c2noc(CCC(=O)NCCCN3CCC(C)CC3)n2)cc1	99	99	97	100	110
CCOc1cc(CNc2ccc(N3CCCC3)cc2)cc(Cl)c1OC	50	nt	nt	nt	63
O=c1[nH][nH]c(-c2ccccc2O)c1C(C[N+](=O)[O-])c1ccccc1 (stereo not drawn)	5.7*	nt	nt	nt	4
Cc1ccc(NC(=O)CC(C(=O)O)c2ccccc2)cc1 (stereo not drawn)	101	nt	nt	nt	107
CSc1cccc(NC(=O)/C=C/c2cccc(Cl)c2)c1	97	nt	nt	nt	92
COc1ccc(-c2nc(-c3ccc(NC(=O)c4ccc(Br)o4)cc3)no2)cc1OC	95	35	3.5*	63	95
O=[N+]([O-])c1ccc(/C=N/NC(=S)Nc2ccccc2)o1	61	nt	nt	nt	48
COc1ccc(C)cc1NC(=O)CN(Cc1nnc(-c2ccc(Cl)cc2)o1)C1CCCC1	71	102	2.4*	82	69
N#CCCS(=O)(=O)c1nnnn1-c1ccccc1	nt	58	0.4*	67	nt
Cc1ccc2nc(NC(=O)c3ccc(Cl)s3)sc2c1	86	70	20*	51	80
COc1ccc(/C=C/C(=O)NCCCc2ccccc2)cc1	98	nt	nt	nt	95
CCc1ccccc1N/C(=N\S(=O)(=O)c1ccccc1)C(F)(F)F	97	nt	nt	nt	101
Cc1ccc(-n2nnnc2C(Cl)c2nnnn2-c2ccc(C)cc2)cc1	1.6*	nt	nt	nt	1.1*
CCCCn1c(NC(=O)c2ccccc2)nc2ccccc21	17	70	14*	48*	12
CC(C)(C)c1ccc(C(=O)CC(=O)c2cc(Cl)ccc2O)cc1	29	7.6*	25*	46*	24
Cc1cc(C)cc(CC(Cc2nc3ccccc3[nH]2)c2nc3ccccc3[nH]2)c1 (stereo not drawn)	49	nt	nt	nt	34
Cn1nc([N+](=O)[O-])nc1Sc1nnc(-c2ccccc2)o1	3.4*	62	2.6*	67	2.6*
CCC(CC)C(=O)Nc1cc(C)c2c(=O)oc3ccccc3c2n1	61	79	52	98	54
COc1ccc(C(N)=S)cc1	83	nt	nt	nt	89
O=C1N2CCSC2=NC1(NS(=O)(=O)c1ccccc1)C(F)(F)F (stereo not drawn)	106	91	88	101	90
